Measurements published in the array DNA melting data of Ke et al. (doi:10.1101/2024.01.08.574731).

Experiments:
[1] = melting temperature; fluorescence melt of hairpins on a sequencing array, two-state fit, raised by 9.35 °C to match UV melts; conditions: sodium 0.088 M
Procedure, shortened: (§1)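 Melting temperature and folding enthalpy were obtained by bootstrapped two-state fitting. Fits used Cy3 fluorescence of library hairpins with annealed Cy3 and quencher oligos on a sequenced MiSeq flow cell, imaged in 50 mM Na-HEPES pH 8.0, 25 mM NaCl in 2.5 °C steps up to 60 °C and normalised to pre-quench Cy3 and control constructs. Four replicates were combined by inverse-variance weighting, and fitted temperatures were raised by 9.35 °C to match UV melts.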

[2] = folding enthalpy; higher = less favourable; fluorescence melt of hairpins on a sequencing array, two-state fit; conditions: sodium 0.088 M
Procedure, shortened: as §1

Sequence	Tm [1]	folding enthalpy [2]
GCAACCACGAAAGTGTGC (((..(((....))))))	41.7 °C	-17.4 kcal/mol
GTTGACGAAAGTCGGAAC ((((((....)))..)))	32.7 °C	-8.87 kcal/mol
GCGCCTGGAAACAGACGC (((.(((....))).)))	55.8 °C	-29.4 kcal/mol
GCCGTCGGAAACGGTGGC (((..((....))..)))	51.3 °C	-22 kcal/mol
GTGTCTGGAAACGGACAC (((((.(....).)))))	54 °C	-41.3 kcal/mol
GAGATTGGAAACAACCTC (((.(((....))).)))	32 °C	-21 kcal/mol
GGACACGGAAACACGTCC ((((..(....)..))))	36.4 °C	-21.8 kcal/mol
GAGCCGCGAAAGCGACTC (((.(((....))).)))	65.3 °C	-26.2 kcal/mol
GATCCCCAGAGGGATC ((((((....))))))	59.8 °C	-31.7 kcal/mol
CGAACGGAAACGTTTCG ((((((....))).)))	46.1 °C	-26.2 kcal/mol
GACACCCGAAAGGGAGTC (((.(((....))).)))	57.5 °C	-29.6 kcal/mol
GGCGGTTCGAAAGAAGCC (((..(((....))))))	41 °C	-16.6 kcal/mol
GACGGCGAAAGCCTCGTC ((((((....)))..)))	56.4 °C	-13.1 kcal/mol
GATCTATTTCTAGATC ((((((....))))))	38.9 °C	-30.2 kcal/mol
GTCATCGAAAGATGCGAC ((((((....)))..)))	46.1 °C	-19.8 kcal/mol
GACGCCGGAAACAGCGTC (((((.(....).)))))	54.8 °C	-35.9 kcal/mol
GTGGGGGGAAACCCCCGC (.(((((....))))).)	60 °C	-19.4 kcal/mol
GGTCGAGGAAACTCGGCC ((.((((....)))).))	59.5 °C	-53.9 kcal/mol
GATCTTGATTAAGATC ((((((....))))))	41.8 °C	-26.6 kcal/mol
GATCCAGCGTTGGATC ((((((....))))))	49.6 °C	-44.2 kcal/mol
GGCCCTGGAAACAGGGTC (.(((((....))))).)	58.9 °C	-36 kcal/mol
GCCGACGCGAAAGCGGGC (((..(((....))))))	65.9 °C	-18.1 kcal/mol
GGTGCTCGAAAGAGACC (((.(((....))))))	46.5 °C	-19.4 kcal/mol

Sequence	Tm [1]	folding enthalpy [2]
GTCTAATCGAAAGATGAC (((..(((....))))))	31.6 °C	-14.8 kcal/mol
GATTCCGGAAACGGAATC (((((((....)))))))	64.7 °C	-42.5 kcal/mol
GAAGATGGAAACATTTTC (((.(((....))).)))	30.4 °C	-21.9 kcal/mol
GATCAAGGCTTGATC ((((((...))))))	47.8 °C	-49.3 kcal/mol
GCAATGCGAAAGCCTTGC ((((.((....)).))))	53.9 °C	-27.6 kcal/mol
GATCATCACGATGATC ((((((....))))))	51.8 °C	-42.6 kcal/mol
GTACGCGAAAGCGGTTAC ((((((....)))..)))	32.7 °C	-8.32 kcal/mol
GCAGACCCGAAAGGGTGC (((..(((....))))))	50.3 °C	-14.2 kcal/mol
GCGCCGCGAAAGCTGGGC ((.(.((....)).).))	57 °C	-16.1 kcal/mol
GGCGACGAAAGTCTGGCC ((((((....)))..)))	53.7 °C	-23.3 kcal/mol
GCAGGGCGAAAGCCGCGC ((..(((....)))..))	64.7 °C	-22.2 kcal/mol
GCAGATGGAAACATTTGC (((.(((....))).)))	44.5 °C	-33.7 kcal/mol
GTGTACCGAAAGGTCCAC (((.(((....))).)))	48.1 °C	-31 kcal/mol
GGCGGATCGAAAGATGCC (((..(((....))))))	46.1 °C	-22.7 kcal/mol
GATAGCGAAAGCTATC ((((((....))))))	61.3 °C	-33 kcal/mol
GATCCAAGGGTGGATC ((((((....))))))	48.4 °C	-32 kcal/mol
GATGAGGGAAACCCCATC ((((.((....)).))))	41.2 °C	-31.4 kcal/mol
GCGAGTGGAAACGTTCGC ((((..(....)..))))	45.5 °C	-24.6 kcal/mol
GTCCACGAAAGTGCTGAC ((((((....)))..)))	33.9 °C	-14.7 kcal/mol
GTTCTCGAAAGAGGTAAC ((((((....)))..)))	22.7 °C	-8.25 kcal/mol
GCAACGACGAAAGTCTGC (((..(((....))))))	40.5 °C	-16.6 kcal/mol
GCCACGCCGAAAGGCGGC (((..(((....))))))	48.3 °C	-7.28 kcal/mol
GAACCGGGAAACCGGCTC ((.((((....)))).))	46 °C	-15.7 kcal/mol
